Data reported in ChEMBL document CHEMBL3272208, “(Vinylaryloxy)acetic acids. A new class of diuretic agents. 3. ((2-Nitro-1-alkenyl)aryloxy)acetic acids” (1976).

Tests used:
Canis familiaris [1] = assay: Diuretic activity in mongrel dog assessed as sodium level in excreted urine at 1 mg/kg, po measured for 6 hrs (reference value: 2 mequivalents); type: functional, Canis lupus familiaris
Canis familiaris [2] = assay: Diuretic activity in mongrel dog assessed as chloride level in excreted urine at 1 mg/kg, iv measured between 15 to 45 mins after dosage (reference value: 1 to 70 uequiv/min); type: functional, Canis lupus familiaris
In short: (§1)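 Compounds were given iv to dogs as Na salts in H2O. The baseline is the mean of two 15-min periods before dosing. The response is the mean of two consecutive 15-min periods of maximal Na+ excretion, usually 15–45 min post-dose. Na+, K+ and Cl- are in μequiv/min and urine volume in ml/min, reported as control/drug.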

Canis familiaris [3] = assay: Diuretic activity in mongrel dog assessed as chloride level in excreted urine at 1 mg/kg, po measured for 6 hrs (reference value: 2 mequivalents); type: functional, Canis lupus familiaris
Canis familiaris [4] = assay: Diuretic activity in mongrel dog assessed as volume of excreted urine at 1 mg/kg, po measured for 6 hrs (RVb = 180 ml)
Canis familiaris [5] = assay: Diuretic activity in mongrel dog assessed as sodium level in excreted urine at 1 mg/kg, iv measured […] after dosage (reference value: 3 to 95 uequiv/min); type: functional, Canis lupus familiaris; in short: as §1
Canis familiaris [6] = assay: Diuretic activity in mongrel dog assessed as potassium level in excreted urine at 1 mg/kg, po measured for 6 hrs (reference value: 1 mequivalents); type: functional, Canis lupus familiaris
Canis familiaris [7] = assay: Diuretic activity in mongrel dog assessed as potassium level in excreted urine at 1 mg/kg, iv measured between 15 to 45 mins after dosage (reference value: 6 to 47 uequiv/min); type: functional, Canis lupus familiaris
In short: as §1, with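 “H2O. […]” for “H2O.”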

Canis familiaris [8] = assay: Diuretic activity in mongrel dog assessed as volume of excreted urine at 1 mg/kg, iv measured between 15 to 45 mins after dosage (reference value: 1 to 4 ml/min); type: functional, Canis lupus familiaris
In short: as §1, with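 “H2O. […]” for “H2O.”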

Canis familiaris [9] = assay: Diuretic activity in mongrel dog assessed as potassium level in excreted urine at 0.4 mg/kg, po measured for 6 hrs (reference value: 1 mequivalents); type: functional, Canis lupus familiaris
Canis familiaris [10] = assay: Diuretic activity in mongrel dog assessed as chloride level in excreted urine at 0.4 mg/kg, po measured for 6 hrs (reference value: 2 mequivalents); type: functional, Canis lupus familiaris
Canis familiaris [11] = assay: Diuretic activity in mongrel dog assessed as volume of excreted urine at 0.4 mg/kg, po measured for 6 hrs (RVb = 180 ml)
Canis familiaris [12] = assay: Diuretic activity in mongrel dog assessed as sodium level in excreted urine at 0.4 mg/kg, po measured for 6 hrs (reference value: 2 mequivalents); type: functional, Canis lupus familiaris
Canis familiaris [13] = assay: Diuretic activity in mongrel dog assessed as sodium level in excreted urine at 10 mg/kg, iv measured […] after dosage (reference value: 5 to 66 uequiv/min); type: functional, Canis lupus familiaris
In short: as §1, with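 “H2O. […]” for “H2O.”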

Canis familiaris [14] = assay: Diuretic activity in mongrel dog assessed as chloride level in excreted urine at 10 mg/kg, iv measured between 15 to 45 mins after dosage (reference value: 3 to 64 uequiv/min); type: functional, Canis lupus familiaris; in short: as §1
Canis familiaris [15] = assay: Diuretic activity in mongrel dog assessed as volume of excreted urine at 5 mg/kg, po measured for 6 hrs (RVb = 180 ml)
Canis familiaris [16] = assay: Diuretic activity in mongrel dog assessed as potassium level in excreted urine at 5 mg/kg, po measured for 6 hrs (reference value: 1 mequivalents); type: functional, Canis lupus familiaris
Canis familiaris [17] = assay: Diuretic activity in mongrel dog assessed as volume of excreted urine at 10 mg/kg, iv measured between 15 to 45 mins after dosage (reference value: 1 to 4 ml/min); type: functional, Canis lupus familiaris
In short: as §1, with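 “H2O. […]” for “H2O.”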

Canis familiaris [18] = assay: Diuretic activity in mongrel dog assessed as chloride level in excreted urine at 5 mg/kg, po measured for 6 hrs (reference value: 2 mequivalents); type: functional, Canis lupus familiaris
Canis familiaris [19] = assay: Diuretic activity in mongrel dog assessed as sodium level in excreted urine at 5 mg/kg, po measured for 6 hrs (reference value: 2 mequivalents); type: functional, Canis lupus familiaris
Canis familiaris [20] = assay: Diuretic activity in mongrel dog assessed as potassium level in excreted urine at 10 mg/kg, iv measured between 15 to 45 mins after dosage (reference value: 7 to 63 uequiv/min); type: functional, Canis lupus familiaris
In short: as §1, with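 “H2O. […]” for “H2O.”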

Canis familiaris [21] = assay: Diuretic activity in mongrel dog assessed as potassium level in excreted urine at 2 mg/kg, po measured for 6 hrs (reference value: 1 mequivalents); type: functional, Canis lupus familiaris
Canis familiaris [22] = assay: Diuretic activity in mongrel dog assessed as volume of excreted urine at 2 mg/kg, po measured for 6 hrs (RVb = 180 ml)
Canis familiaris [23] = assay: Diuretic activity in mongrel dog assessed as sodium level in excreted urine at 2 mg/kg, po measured for 6 hrs (reference value: 2 mequivalents); type: functional, Canis lupus familiaris
Canis familiaris [24] = assay: Diuretic activity in mongrel dog assessed as chloride level in excreted urine at 2 mg/kg, po measured for 6 hrs (reference value: 2 mequivalents); type: functional, Canis lupus familiaris
Canis familiaris [25] = assay: Diuretic activity in mongrel dog assessed as potassium level in excreted urine at 5 mg/kg, iv measured between 15 to 45 mins after dosage (reference value: 12 to 70 uequiv/min); type: functional, Canis lupus familiaris
In short: as §1, with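 “H2O. […]” for “H2O.”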

Canis familiaris [26] = assay: Diuretic activity in mongrel dog assessed as volume of excreted urine at 5 mg/kg, iv measured between 15 to 45 mins after dosage (reference value: 1 to 5 ml/min); type: functional, Canis lupus familiaris
In short: as §1, with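 “H2O. […]” for “H2O.”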

Canis familiaris [27] = assay: Diuretic activity in mongrel dog assessed as sodium level in excreted urine at 5 mg/kg, iv measured […] after dosage (reference value: 1 to 91 uequiv/min); type: functional, Canis lupus familiaris
In short: as §1, with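 “H2O. […]” for “H2O.”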

Canis familiaris [28] = assay: Diuretic activity in mongrel dog assessed as chloride level in excreted urine at 5 mg/kg, iv measured between 15 to 45 mins after dosage (reference value: 1 to 65 uequiv/min); type: functional, Canis lupus familiaris
In short: as §1, with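 “H2O. […]” for “H2O.”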

Canis familiaris [29] = assay: Diuretic activity in mongrel dog assessed as volume of excreted urine at 0.1 mg/kg, iv measured between 15 to 45 mins after dosage (reference value: 1 ml/min); type: functional, Canis lupus familiaris
In short: as §1, with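 “H2O. […]” for “H2O.”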

Canis familiaris [30] = assay: Diuretic activity in mongrel dog assessed as chloride level in excreted urine at 0.1 mg/kg, iv measured between 15 to 45 mins after dosage (reference value: 14 uequiv/min); type: functional, Canis lupus familiaris
In short: as §1, with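 “H2O. […]” for “H2O.”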

Canis familiaris [31] = assay: Diuretic activity in mongrel dog assessed as potassium level in excreted urine at 0.1 mg/kg, iv measured between 15 to 45 mins after dosage (reference value: 14 uequiv/min); type: functional, Canis lupus familiaris
In short: as §1, with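 “H2O. […]” for “H2O.”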

Canis familiaris [32] = assay: Diuretic activity in mongrel dog assessed as sodium level in excreted urine at 0.1 mg/kg, iv measured […] after dosage (reference value: 36 uequiv/min); type: functional, Canis lupus familiaris
In short: as §1, with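 “H2O. […]” for “H2O.”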

Canis familiaris [33] = assay: Diuretic activity in mongrel dog assessed as sodium level in excreted urine at 3 mg/kg, po measured for 6 hrs (reference value: 2 mequivalents); type: functional, Canis lupus familiaris
Canis familiaris [34] = assay: Diuretic activity in mongrel dog assessed as chloride level in excreted urine at 3 mg/kg, po measured for 6 hrs (reference value: 2 mequivalents); type: functional, Canis lupus familiaris
Canis familiaris [35] = assay: Diuretic activity in mongrel dog assessed as potassium level in excreted urine at 3 mg/kg, po measured for 6 hrs (reference value: 1 mequivalents); type: functional, Canis lupus familiaris

C/C(=C\c1ccc(OCC(=O)O)cc1Cl)[N+](=O)[O-]
Activity (Canis familiaris [1]): 16 milliequivalent | Activity (Canis familiaris [2]): 765 uEq/min | Activity (Canis familiaris [3]): 22 milliequivalent | Activity (Canis familiaris [4]): 402 mL | Activity (Canis familiaris [5]): 683 uEq/min | Activity (Canis familiaris [6]): 5 milliequivalent | Activity (Canis familiaris [7]): 92 uEq/min | Activity (Canis familiaris [8]): 7 mL/min

C/C(=C\c1ccc(OCC(=O)O)c(Cl)c1Cl)[N+](=O)[O-]
Activity (Canis familiaris [9]): 7 milliequivalent | Activity (Canis familiaris [2]): 2163 uEq/min | Activity (Canis familiaris [5]): 2128 uEq/min | Activity (Canis familiaris [7]): 104 uEq/min | Activity (Canis familiaris [8]): 11 mL/min | Activity (Canis familiaris [10]): 31 milliequivalent | Activity (Canis familiaris [11]): 628 mL | Activity (Canis familiaris [12]): 25 milliequivalent

CC/C(=C\c1ccc(OCC(=O)O)c(Cl)c1Cl)[N+](=O)[O-]
Activity (Canis familiaris [1]): 26 milliequivalent | Activity (Canis familiaris [2]): 1295 uEq/min | Activity (Canis familiaris [3]): 28 milliequivalent | Activity (Canis familiaris [4]): 465 mL | Activity (Canis familiaris [5]): 1174 uEq/min | Activity (Canis familiaris [6]): 5 milliequivalent | Activity (Canis familiaris [7]): 89 uEq/min | Activity (Canis familiaris [8]): 10 mL/min

C/C(=C\c1ccc(OCC(=O)O)c2ccccc12)[N+](=O)[O-]
Activity (Canis familiaris [1]): 33 milliequivalent | Activity (Canis familiaris [2]): 1659 uEq/min | Activity (Canis familiaris [3]): 39 milliequivalent | Activity (Canis familiaris [4]): 538 mL | Activity (Canis familiaris [5]): 1612 uEq/min | Activity (Canis familiaris [6]): 7 milliequivalent | Activity (Canis familiaris [7]): 128 uEq/min | Activity (Canis familiaris [8]): 15 mL/min

C/C(=C\c1ccc(OCC(=O)O)cc1)[N+](=O)[O-]
Activity (Canis familiaris [13]): 649 uEq/min | Activity (Canis familiaris [14]): 611 uEq/min | Activity (Canis familiaris [2]): 61 uEq/min | Activity (Canis familiaris [5]): 82 uEq/min | Activity (Canis familiaris [7]): 12 uEq/min | Activity (Canis familiaris [15]): 378 mL | Activity (Canis familiaris [8]): 2 mL/min | Activity (Canis familiaris [16]): 2 milliequivalent | Activity (Canis familiaris [17]): 6 mL/min | Activity (Canis familiaris [18]): 4 milliequivalent | Activity (Canis familiaris [19]): 6 milliequivalent | Activity (Canis familiaris [20]): 70 uEq/min

CCCCC/C(=C\c1ccc(OCC(=O)O)c(Cl)c1Cl)[N+](=O)[O-]
Activity (Canis familiaris [1]): 10 milliequivalent | Activity (Canis familiaris [2]): 269 uEq/min | Activity (Canis familiaris [3]): 9 milliequivalent | Activity (Canis familiaris [4]): 413 mL | Activity (Canis familiaris [5]): 179 uEq/min | Activity (Canis familiaris [6]): 3 milliequivalent | Activity (Canis familiaris [7]): 56 uEq/min | Activity (Canis familiaris [8]): 3 mL/min

COC(=O)COc1ccc(/C=C(\C)[N+](=O)[O-])c(Cl)c1Cl
Activity (Canis familiaris [15]): 769 mL | Activity (Canis familiaris [16]): 7 milliequivalent | Activity (Canis familiaris [18]): 47 milliequivalent | Activity (Canis familiaris [19]): 37 milliequivalent

C/C(=C\c1ccc(OCC(N)=O)c(Cl)c1Cl)[N+](=O)[O-]
Activity (Canis familiaris [21]): 8 milliequivalent | Activity (Canis familiaris [22]): 485 mL | Activity (Canis familiaris [23]): 25 milliequivalent | Activity (Canis familiaris [24]): 39 milliequivalent

CC(=O)/C=C/c1ccc(OCC(=O)O)c(Cl)c1Cl
Activity (Canis familiaris [25]): 76 uEq/min | Activity (Canis familiaris [26]): 8 mL/min | Activity (Canis familiaris [27]): 911 uEq/min | Activity (Canis familiaris [28]): 1080 µequiv/min

CC(=O)C(=Cc1ccc(OCC(=O)O)c(Cl)c1Cl)C(C)=O
Activity (Canis familiaris [9]): 6 milliequivalent | Activity (Canis familiaris [1]): 30 milliequivalent | Activity (Canis familiaris [29]): 9 mL/min | Activity (Canis familiaris [4]): 492 mL | Activity (Canis familiaris [30]): 1100 uEq/min | Activity (Canis familiaris [6]): 7 milliequivalent | Activity (Canis familiaris [31]): 187 uEq/min | Activity (Canis familiaris [32]): 984 uEq/min | Activity (Canis familiaris [7]): 104 uEq/min | Activity (Canis familiaris [8]): 11 mL/min | Activity (Canis familiaris [11]): 762 mL

C=C(CC)C(=O)c1ccc(OCC(=O)O)c(Cl)c1Cl [ETHACRYNIC ACID]
Activity (Canis familiaris [1]): 21 milliequivalent | Activity (Canis familiaris [13]): 2989 uEq/min | Activity (Canis familiaris [14]): 3324 uEq/min | Activity (Canis familiaris [2]): 244 uEq/min | Activity (Canis familiaris [33]): 37 milliequivalent | Activity (Canis familiaris [3]): 26 milliequivalent | Activity (Canis familiaris [34]): 42 milliequivalent | Activity (Canis familiaris [5]): 188 uEq/min | Activity (Canis familiaris [6]): 5 milliequivalent | Activity (Canis familiaris [7]): 52 uEq/min | Activity (Canis familiaris [35]): 7 milliequivalent | Activity (Canis familiaris [8]): 6 mL/min | Activity (Canis familiaris [17]): 22 mL/min | Activity (Canis familiaris [20]): 194 uEq/min
